Compound activity deposited in PubChem BioAssay by several laboratories.
NR2E3 ag-1: agonists of human NR2E3 nuclear receptor. inhibition of corepressor binding, % at 3.98 µM. CHO-S Gal4-NCOR/VP16-NR2E3 two-hybrid, luciferase. Q9Y5X4. 0.35% of 360,000 active;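 active = inhibition above the mean of all tested compounds plus 3 SD, cut at about 70% in these data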;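 also: 0% = DMSO with NR2E3 transfected cells and 100% = cells lacking NR2E3 construct; higher means lower luciferase signal from less NR2E3 corepressor binding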
Target sequence (Q9Y5X4 whole entry, looked up, the tested form may be a part): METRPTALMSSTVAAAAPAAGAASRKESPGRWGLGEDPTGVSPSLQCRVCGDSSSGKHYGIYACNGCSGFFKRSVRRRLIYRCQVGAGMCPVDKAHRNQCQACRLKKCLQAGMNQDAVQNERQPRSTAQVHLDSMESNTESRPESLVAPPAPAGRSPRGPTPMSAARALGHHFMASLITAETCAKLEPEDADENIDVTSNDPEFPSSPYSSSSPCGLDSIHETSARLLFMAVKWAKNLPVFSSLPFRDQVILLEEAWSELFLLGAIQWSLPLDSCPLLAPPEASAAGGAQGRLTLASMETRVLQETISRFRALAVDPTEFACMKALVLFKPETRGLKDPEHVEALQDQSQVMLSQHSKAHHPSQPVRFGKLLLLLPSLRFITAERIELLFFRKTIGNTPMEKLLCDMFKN
NR2E3 ag-2: NR2E3 (human) agonism; Q9Y5X4; GST-NR2E3/biotin-RetCOR TR-FRET, 1536-well; 0.12% of 320,000 active; inhibition of corepressor binding, % at 4.78 µM;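 active = percent inhibition above the cutoff of mean plus 3 SD of all tested compounds, set per screening campaign, cut at about 20% in these data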;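 also: 0% = DMSO wells and 100% = biotin wells as full block of FRET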
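Material – GST-tagged NR2E3 plus biotinylated RetCOR corepressor · Quantity – NR2E3 fusion 1.35 nM · Times – 5 h incubation at 4 °C · Medium – pH 7.5 Tris-based buffer · Technique – TR-FRET, Eu(K)-anti-GST donor, streptavidin-D2 acceptor, ex 340, em 617/671 nm · Benchmarks – high control biotin, low control 0.6% DMSO · Format – 1536-well plates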
TROY NFkB inh: TROY signaling inhibition; inhibition, % at 10 µM; 0.98% of 360,000 active; Q293 LMP1-TROYcd NF-kB luciferase reporter, 4 h;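 active = compounds whose plate-normalised and pattern-corrected inhibition of the luciferase reporter signal at the single screening dose is 50% or more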
HIF act: HIF pathway transcriptional activation; U2OS HRE-luciferase reporter, luminescence; normalized: DMSO 0%, desferrioxamine 100%; activation, % at 7.5 µM (by protocol); 0.32% of 300,000 active; AID 1910;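 active = mean activation of at least 10% of the iron chelator positive control signal, with at least half of replicates also reaching 10%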
EBV LMP1 NFkB: Epstein-Barr LMP1 NF-kappaB reporter inhibition | 0.69% of 350,000 active | LMP1-induced NF-kappaB luciferase reporter cells, luminescence | AID 504558 | inhibition, % at 12.5 µM; in the data active = inhibition above about 41%;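 also: 0% = neutral control wells and 100% = reference inhibitor control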
* hit, by the source's call; . = no result shown. Sampled rows, rich in hits. Any-hit rate of the full collection: about 2%.

SMILES	NR2E3 ag-1	NR2E3 ag-2	TROY NFkB inh	HIF act	EBV LMP1 NFkB
CCc1ccc(OCCOCCN2CCN(C)CC2)cc1	-11	2	-6	1	-10
COC(=O)CC1OCC=C2CN3CCC45C6=CC(=O)C(=O)C([N+](=O)[O-])=C6NC4C1C2CC35 (stereo not drawn)	26	.	6	.	.
COC(=O)Nc1ccc(S(=O)(=O)N(C)C)cc1	-1	6	-14	29*	4
Cc1ccc(S(=O)(=O)NCCCCCC(=O)NCCc2ccccc2)cc1	15	3	6	2	-24
CC(C)(C)c1ccc(-c2nnc3sc(-c4ccccn4)nn23)cc1	-4	2	72*	-1	5
O=C(OCC(=O)N1CCc2ccccc2C1)c1c(F)cccc1Cl	-91	.	-29	.	-21
O=C(O)c1ccccc1Nc1ccc([N+](=O)[O-])cc1C(=O)O	-1	2	4	14*	-2
CC1OC(C(C)(C)C)CC2=C1C(=O)OC(C)(C)O2 (stereo not drawn)	-30	.	-6	.	.
O=C1CN(C(=O)c2ccc(F)c(S(=O)(=O)N3CCOCC3)c2)c2ccccc2N1	0	1	14	0	46*
COc1ccc(-c2cc(NC(C)=O)c3ncc(-c4cccc(C(C)=O)c4)n3c2)cc1OC	-9	.	62*	.	.
COc1ccc(C(=O)N/N=C(\c2ccccc2)c2ccccn2)cc1	-10	3	-7	49*	22
COc1ccc(/C=C2\N=C(C)OC2=O)cc1[N+](=O)[O-]	-7	1	7	0	46*
COc1ccc(S(=O)(=O)N2CCN(c3ccccc3OC)CC2)cc1C(=O)N1CCCCC1	-12	2	16	0	3
Nc1ccc2cc3[nH]c4cc(N)ccc4c3nc2c1	-51	.	-37	.	62*
CCCCn1c(NC(=O)c2ccc(F)cc2)c(C#N)c2nc3ccccc3nc21	.	22*	.	0	.
CCc1nc2ccc(C(=O)Nc3cccc(OC)c3)cn2c1N(CC)CCN(C)C	24	.	-6	.	.
c1ccc(OCCSc2nnc3sc4ccccc4n23)cc1	-75	0	67*	-3	70*
CN(N=Cc1cccc2cccnc12)c1ccc([N+](=O)[O-])cc1[N+](=O)[O-]	-12	.	2	.	-7
CC(=O)Nc1c([N+](=O)[O-])cc(C)c(Cl)c1[N+](=O)[O-]	-9	1	13	13*	-3
Cc1cc(C)c(OCCn2ccnc2)c(C)c1	-29	.	-3	-1	73*
CCCC(NCC(=O)Nc1cc(S(=O)(=O)N2CCOCC2)ccc1OC)c1ccccc1 (stereo not drawn)	-5	0	9	.	2
COc1ccccc1C(=O)NC(=O)COC(=O)/C(=C/c1ccccc1)NC(C)=O	-25	-1	17	0	-2
Cc1ccc(S(=O)(=O)NC(C)c2ccccc2)cc1[N+](=O)[O-] (stereo not drawn)	-13	2	5	0	50*
O=C1S/C(=C\c2ccc(O)c([N+](=O)[O-])c2)C(=O)N1c1ccccc1Cl	28	4	54*	1	-4
CC[C@H](C)[C@H]1CNC(=S)N1CC1CCN(CCC(C)C)CC1	-7	.	0	.	3
SMILES	NR2E3 ag-1	NR2E3 ag-2	TROY NFkB inh	HIF act	EBV LMP1 NFkB
Cc1cccc(NC(=O)C2CC(=O)NC(Nc3nc4ccccc4s3)=N2)c1 (stereo not drawn)	.	-1	.	99*	.
COCCCNC(=O)c1cc(-c2cccnc2)nc2ccccc12	20	-1	57*	0	-5
COC(=O)c1ccc(CN2CCCC(CO)(Cc3ccc(F)cc3F)C2)cc1 (stereo not drawn)	8	-1	2	0	4
O=C1C(N2CCOCC2)=C(n2nnc3ccccc32)C(=O)c2ccccc21	22	1	14	-41	65*
CCOC(=O)[C@H]1[C@H]2COc3ccc(C)cc3[C@@H]2N2C(=O)CN(C)C(=O)[C@@]12C	-7	.	16	.	-6
Cc1nnc(N/N=C/c2ccc([N+](=O)[O-])cc2)n1N	12	1	55*	3	1
COc1ccc(Cc2nnc(N/N=C/c3ccc(O)cc3)[nH]c2=O)cc1OC	-9	0	10	2	61*
O=C(O)C/C(=C\c1cccc(NC(=O)c2ccccc2Cl)c1)c1nc2ccccc2s1	10	-3	0	0	-5
CC1=C(C(=O)N(C)C)CC(CC(=O)NCc2cccs2)C(=O)N1CCCN1CCCC1=O (stereo not drawn)	16	.	-9	.	2
COc1ccc(S(=O)(=O)Nc2ccccc2N2CCOCC2)cc1OC	2	-4	-42	.	-2
Cc1cc2[nH]c3c4ccccc4nc(C)c3c2cc1C	-19	.	78*	.	-40
